Measurements taken from ChEMBL document CHEMBL3585281, “Antibacterial Labdane Diterpenoids from Vitex vestita” (2015).
≈ marks a conversion by molar mass, not a printed value.

Assays:
Type in all cases: functional
[1] = test system: Staphylococcus aureus; assay: Antibacterial activity against Staphylococcus aureus CIP 483 after 18 hrs by agar dilution method; settings: CIP 483, 18 h
Outline: (§1)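 Agar-dilution MIC against Gram-positive strains. Compounds in DMSO, geometric dilutions giving final 100−0.75 mg/L in Mueller Hinton agar. Strains grown 18 h at 37 °C in trypticase soy broth, diluted in sterile water, spotted by Steers inoculator (about 1000 UFC/spot). Plates incubated 18 h at 37 °C; DMSO blank; ofloxacin positive control. MIC = lowest concentration with no visible growth.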

[2] = test system: Staphylococcus intermedius; assay: Antibacterial activity against Staphylococcus intermedius N987 after 18 hrs by agar dilution method; settings: N987, 18 h; outline: as §1
[3] = test system: Listeria monocytogenes; assay: Antibacterial activity against Listeria monocytogenes CIP 103575 after 18 hrs by agar dilution method; settings: CIP 103575, 18 h; outline: as §1
[4] = test system: Staphylococcus aureus; assay: Antibacterial activity against Staphylococcus aureus ATCC 25923 after 18 hrs by agar dilution method; settings: ATCC 25923, 18 h; outline: as §1
[5] = test system: Staphylococcus aureus; assay: Antibacterial activity against Staphylococcus aureus CRBIP 2121 after 18 hrs by agar dilution method; settings: CRBIP 2121, 18 h; outline: as §1
[6] = test system: Bacillus cereus; assay: Antibacterial activity against Bacillus cereus CIP 6624 after 18 hrs by agar dilution method; settings: CIP 6624, 18 h; outline: as §1
[7] = test system: Staphylococcus aureus; assay: Antibacterial activity against Staphylococcus aureus CIP 5710 after 18 hrs by agar dilution method; settings: CIP 5710, 18 h; outline: as §1
[8] = test system: Mammaliicoccus sciuri; assay: Antibacterial activity against Staphylococcus sciuri N993 after 18 hrs by agar dilution method; settings: N993, 18 h; outline: as §1
[9] = test system: Listeria monocytogenes; assay: Antibacterial activity against Listeria monocytogenes N783 after 18 hrs by agar dilution method; settings: N783, 18 h; outline: as §1
[10] = test system: Enterococcus avium; assay: Antibacterial activity against Enterococcus avium CIP 104053 after 18 hrs by agar dilution method; settings: CIP 104053, 18 h; outline: as §1
[11] = test system: Staphylococcus aureus; assay: Antibacterial activity against Staphylococcus aureus ATCC 9144 oxford after 18 hrs by agar dilution method; outline: as §1
[12] = test system: Listeria monocytogenes; assay: Antibacterial activity against Listeria monocytogenes N836 after 18 hrs by agar dilution method; settings: N836, 18 h; outline: as §1
[13] = test system: Enterococcus faecalis; assay: Antibacterial activity against Enterococcus faecalis N518 after 18 hrs by agar dilution method; settings: N518, 18 h; outline: as §1
[14] = test system: Enterococcus faecium; assay: Antibacterial activity against Enterococcus faecium CIP 103014 after 18 hrs by agar dilution method; settings: CIP 103014, 18 h; outline: as §1
[15] = test system: Listeria innocua; assay: Antibacterial activity against Listeria innocua E044 after 18 hrs by agar dilution method; settings: E044, 18 h; outline: as §1
[16] = test system: Listeria monocytogenes; assay: Antibacterial activity against Listeria monocytogenes N851 after 18 hrs by agar dilution method; settings: N851, 18 h; outline: as §1
[17] = test system: Staphylococcus epidermidis; assay: Antibacterial activity against Staphylococcus epidermidis CIP 53124 after 18 hrs by agar dilution method; settings: CIP 53124, 18 h; outline: as §1
[18] = test system: Enterococcus faecium; assay: Antibacterial activity against Enterococcus faecium CIP 107387 after 18 hrs by agar dilution method; settings: CIP 107387, 18 h; outline: as §1
[19] = test system: Staphylococcus aureus; assay: Antibacterial activity against Staphylococcus aureus CIP 7625 after 18 hrs by agar dilution method; settings: CIP 7625, 18 h; outline: as §1
[20] = test system: Staphylococcus saprophyticus; assay: Antibacterial activity against Staphylococcus saprophyticus E260 after 18 hrs by agar dilution method; settings: E260, 18 h; outline: as §1
[21] = test system: Enterococcus gallinarum; assay: Antibacterial activity against Enterococcus gallinarum N489 after 18 hrs by agar dilution method; settings: N489, 18 h; outline: as §1
[22] = test system: HCT-116; assay: Cytotoxicity against human HCT116 cells assessed as growth inhibition at 10^-6 M after 72 hrs by MTS assay relative to control; settings: HCT-116, 72 h, read-out: GI
Outline: (§2)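 Cells from ATCC; HCT-116 grown in RPMI 1640 and MRC5 in DMEM, each with 10% FCS and 1% glutamine, 37 °C, 5% CO2. Seeded at 2.5 × 10^3 cells/well, cultured 24 h, then exposed to compounds at 1 and 10 μM final for 72 h. MTS read-out, absorbance 490 nm; percent index from treated/control OD490 × 100, three experiments.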

[23] = test system: Enterococcus casseliflavus; assay: Antibacterial activity against Enterococcus casseliflavus N487 after 18 hrs by agar dilution method; settings: N487, 18 h; outline: as §1
[24] = test system: Enterococcus gallinarum; assay: Antibacterial activity against Enterococcus gallinarum N492 after 18 hrs by agar dilution method; settings: N492, 18 h; outline: as §1
[25] = test system: Bacillus spizizenii; assay: Antibacterial activity against Bacillus subtilis ATCC 6633 after 18 hrs by agar dilution method; settings: ATCC 6633, 18 h; outline: as §1
[26] = test system: Enterococcus casseliflavus; assay: Antibacterial activity against Enterococcus casseliflavus CIP 103018 after 18 hrs by agar dilution method; settings: CIP 103018, 18 h; outline: as §1
[27] = test system: MRC5; assay: Cytotoxicity against human MRC5 cells assessed as growth inhibition at 10^-5 M after 72 hrs by MTS assay relative to control; settings: MRC5, 72 h, read-out: GI; outline: as §2
[28] = test system: Enterococcus faecalis; assay: Antibacterial activity against Enterococcus faecalis CIP 103214 after 18 hrs by agar dilution method; settings: CIP 103214, 18 h; outline: as §1
[29] = test system: MRC5; assay: Cytotoxicity against human MRC5 cells assessed as growth inhibition at 10^-6 M after 72 hrs by MTS assay relative to control; settings: MRC5, 72 h, read-out: GI; outline: as §2
[30] = test system: Enterococcus faecalis; assay: Antibacterial activity against Enterococcus faecalis N520 after 18 hrs by agar dilution method; settings: N520, 18 h; outline: as §1
[31] = test system: Enterococcus durans; assay: Antibacterial activity against Enterococcus durans CIP 104999 after 18 hrs by agar dilution method; settings: CIP 104999, 18 h; outline: as §1
[32] = test system: Staphylococcus lugdunensis; assay: Antibacterial activity against Staphylococcus lugdunensis ATCC 43809 after 18 hrs by agar dilution method; settings: ATCC 43809, 18 h; outline: as §1
[33] = test system: Enterococcus faecium; assay: Antibacterial activity against Enterococcus faecium N823 after 18 hrs by agar dilution method; settings: N823, 18 h; outline: as §1
[34] = test system: Bacillus cereus; assay: Antibacterial activity against Bacillus cereus N349 after 18 hrs by agar dilution method; settings: N349, 18 h; outline: as §1
[35] = test system: Enterococcus faecalis; assay: Antibacterial activity against Enterococcus faecalis N491 after 18 hrs by agar dilution method; settings: N491, 18 h; outline: as §1
[36] = test system: Enterococcus gallinarum; assay: Antibacterial activity against Enterococcus gallinarum CIP 105985 after 18 hrs by agar dilution method; settings: CIP 105985, 18 h; outline: as §1
[37] = test system: Enterococcus faecium; assay: Antibacterial activity against Enterococcus faecium N733 after 18 hrs by agar dilution method; settings: N733, 18 h; outline: as §1
[38] = test system: Bacillus cereus; assay: Antibacterial activity against Bacillus cereus N190 after 18 hrs by agar dilution method; settings: N190, 18 h; outline: as §1
[39] = test system: Staphylococcus aureus; assay: Antibacterial activity against Staphylococcus aureus CIP 53156 after 18 hrs by agar dilution method; settings: CIP 53156, 18 h; outline: as §1
[40] = test system: Bacillus cereus; assay: Antibacterial activity against Bacillus cereus N258 after 18 hrs by agar dilution method; settings: N258, 18 h; outline: as §1
[41] = test system: Staphylococcus saprophyticus; assay: Antibacterial activity against Staphylococcus saprophyticus CIP 76125 after 18 hrs by agar dilution method; settings: CIP 76125, 18 h; outline: as §1
[42] = test system: Staphylococcus haemolyticus; assay: Antibacterial activity against Staphylococcus haemolyticus CIP 8156 after 18 hrs by agar dilution method; settings: CIP 8156, 18 h; outline: as §1
[43] = test system: Corynebacterium striatum; assay: Antibacterial activity against Corynebacterium striatum N840 after 18 hrs by agar dilution method; settings: N840, 18 h; outline: as §1
[44] = test system: HCT-116; assay: Cytotoxicity against human HCT116 cells assessed as growth inhibition at 10^-5 M after 72 hrs by MTS assay relative to control; settings: HCT-116, 72 h, read-out: GI; outline: as §2
[45] = test system: Enterococcus faecium; assay: Antibacterial activity against Enterococcus faecium N490 after 18 hrs by agar dilution method; settings: N490, 18 h; outline: as §1
[46] = test system: Staphylococcus aureus; assay: Antibacterial activity against Staphylococcus aureus CIP 53154 after 18 hrs by agar dilution method; settings: CIP 53154, 18 h; outline: as §1
[47] = test system: Enterococcus faecalis; assay: Antibacterial activity against Enterococcus faecalis CIP 104676 after 18 hrs by agar dilution method; settings: CIP 104676, 18 h; outline: as §1
[48] = test system: Streptococcus agalactiae; assay: Antibacterial activity against Streptococcus agalactiae CIP 103227 after 18 hrs by agar dilution method; settings: ATCC 13813, 18 h; outline: as §1
[49] = test system: Enterococcus hirae; assay: Antibacterial activity against Enterococcus hirae CIP 5855 after 18 hrs by agar dilution method; settings: CIP 5855, 18 h; outline: as §1
[50] = test system: Enterococcus faecium; assay: Antibacterial activity against Enterococcus faecium N507 after 18 hrs by agar dilution method; settings: N507, 18 h; outline: as §1

MIC [1]: > 79 µM
MIC [2]: 50 µM (≈ 15.9 µg/mL)
MIC [3]: > 79 µM
MIC [4]: > 79 µM
MIC [5]: 50 µM (≈ 15.9 µg/mL)
MIC [6]: 50 µM (≈ 15.9 µg/mL)
MIC [7]: > 79 µM
MIC [8]: > 79 µM
MIC [9]: 50 µM (≈ 15.9 µg/mL)
MIC [10]: > 79 µM
MIC [11]: 50 µM (≈ 15.9 µg/mL)
MIC [12]: 50 µM (≈ 15.9 µg/mL)
MIC [13]: > 79 µM
MIC [14]: > 79 µM
MIC [15]: 50 µM (≈ 15.9 µg/mL)
MIC [16]: 50 µM (≈ 15.9 µg/mL)
MIC [17]: 50 µM (≈ 15.9 µg/mL)
MIC [18]: > 79 µM
MIC [19]: > 79 µM
MIC [20]: > 79 µM
MIC [21]: 50 µM (≈ 15.9 µg/mL)
MIC [23]: > 79 µM
MIC [24]: > 79 µM
MIC [25]: 25 µM (≈ 7.96 µg/mL)
MIC [26]: > 79 µM
MIC [28]: > 79 µM
MIC [30]: > 79 µM
MIC [31]: 50 µM (≈ 15.9 µg/mL)
MIC [32]: 79 µM (≈ 25.2 µg/mL)
MIC [33]: > 79 µM
MIC [34]: 25 µM (≈ 7.96 µg/mL)
MIC [35]: > 79 µM
MIC [36]: > 79 µM
MIC [37]: > 79 µM
MIC [38]: 25 µM (≈ 7.96 µg/mL)
MIC [39]: 50 µM (≈ 15.9 µg/mL)
MIC [40]: 25 µM (≈ 7.96 µg/mL)
MIC [41]: > 79 µM
MIC [43]: 50 µM (≈ 15.9 µg/mL)
MIC [45]: 50 µM (≈ 15.9 µg/mL)
MIC [46]: 50 µM (≈ 15.9 µg/mL)
MIC [47]: > 79 µM
MIC [48]: 50 µM (≈ 15.9 µg/mL)
MIC [49]: > 79 µM
MIC [50]: > 79 µM
Structure (SMILES): C=C1CC[C@H]2C(C)(C)CCC[C@]2(C)[C@H]1C[C@H](O)C1=CCOC1=O
inhibition of growth at 1 µM [22]: 0%
inhibition of growth at 10 µM [27]: 71%
inhibition of growth at 1 µM [29]: 0%
MIC [42]: > 79 µM
inhibition of growth at 10 µM [44]: 69%
